The source made the active and inactive calls. No cut-off for these calls is given here.
Assays:
[1] = Bioavailability in ip dosed mouse; format: ADME, organism-based; details: in vivo
Procedure, shortened: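 Bioavailability was calculated from intraperitoneal administration relative to an intravenous 1 mg/kg dose in mouse.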

[2] = Clearance in mouse at 1 mg/kg, iv; format: ADME, organism-based; details: in vivo
[3] = target: RAC-alpha serine/threonine-protein kinase (Homo sapiens) (UniProt P31749); assay: Inhibition of Akt PH domain (unknown origin) binding to PI(3,4)P2 at 100 uM by lipid overlay assay
Chain of RAC-alpha serine/threonine-protein kinase (Homo sapiens) (P31749 whole entry, the tested form may be a part): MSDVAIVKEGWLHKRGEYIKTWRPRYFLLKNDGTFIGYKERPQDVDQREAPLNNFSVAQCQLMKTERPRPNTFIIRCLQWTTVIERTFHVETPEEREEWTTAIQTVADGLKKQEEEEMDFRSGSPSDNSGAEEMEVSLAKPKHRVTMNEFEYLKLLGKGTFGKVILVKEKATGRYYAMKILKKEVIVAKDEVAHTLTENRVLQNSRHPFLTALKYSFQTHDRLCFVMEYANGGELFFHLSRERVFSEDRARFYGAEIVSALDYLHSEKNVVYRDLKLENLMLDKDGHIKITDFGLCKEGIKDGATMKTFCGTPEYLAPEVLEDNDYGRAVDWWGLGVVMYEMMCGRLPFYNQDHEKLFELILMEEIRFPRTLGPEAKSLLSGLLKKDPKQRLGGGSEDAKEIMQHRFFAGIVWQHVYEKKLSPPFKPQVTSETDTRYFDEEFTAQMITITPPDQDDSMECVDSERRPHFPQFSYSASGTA
Procedure, shortened: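 Lipid overlay: AktPH domain binding to PI(3,4)P2 spotted on a […] membrane.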

T47D = assay: Cytotoxicity against human T47D cells at 6.25 to 50 uM after 24 hrs by CellTitre-Glo assay; format: functional, cell-based
Procedure, shortened: (§1)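 Cells were treated with inhibitors alone for 24 hr. Viability was read by CellTiter-Glo luminescence.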

A2780 [4] = assay: Antimigratory activity against human A2780 cells at 0.75 to 1.5 uM by wound healing assay; format: functional, cell-based
Procedure, shortened: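 Wound healing: A2780 monolayers were treated with inhibitors and then scratch-wounded. The cell-free area was photographed at set time points, and the open wound area was quantified.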

[5] = Half life in mouse liver microsomes; format: ADME
Procedure, shortened: (§2)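 Stability in mouse liver microsomes in vitro. Half-life (min) and intrinsic clearance (μL·min⁻¹·mg⁻¹) were determined.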

[6] = Half life in mouse at 1 mg/kg, iv; format: ADME, organism-based; details: in vivo
[7] = Inhibition of Akt in human A2780 cells assessed as inhibition of TORC1/p70S6K/S6 pathway at 0.3 to 50 uM after 7 hrs by Western blotting analysis; format: cell-based
Procedure, shortened: (§3)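 U87MG or A2780 cells were exposed to inhibitors for 7 hr. Lysates were Western blotted with phospho-S6 and total S6 antibodies.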

[8] = Clearance in mouse liver microsomes; format: ADME; details: read-out: CLH; procedure, shortened: as §2
A2780 [9] = assay: Cytotoxicity against human A2780 cells at 6.25 to 50 uM after 24 hrs by CellTitre-Glo assay; format: functional, cell-based; procedure, shortened: as §1
A2780 [10] = assay: Cytotoxicity against human A2780 cells by ESI; format: functional, cell-based
A2780 [11] = assay: Cytotoxicity against human A2780 cells by […]; format: functional, cell-based
Procedure, shortened: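 Cells were exposed to inhibitors together with 1 μg/mL TRAIL for 24 hr. Viability was read by CellTiter-Glo assay.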

[12] = Inhibition of Akt in human U87MG cells assessed as inhibition of TORC1/p70S6K/S6 pathway at 0.3 to 50 uM after 7 hrs by Western blotting analysis; format: cell-based; details: U-87MG ATCC; procedure, shortened: as §3
U-87 MG = assay: Cytotoxicity against human U87MG cells at 6.25 to 50 uM after 24 hrs by CellTitre-Glo assay; format: functional, cell-based; details: U-87MG ATCC; procedure, shortened: as §1

Row | Compound | EC50 (A2780 [10]) | EC50 (A2780 [11]) [µmol] | other results
1 | O=C(c1cc(C(F)(F)F)cc(C(F)(F)F)c1)c1cn(-c2cc(Cl)ccc2O)nn1 | 11.99 µmol | 3.15 | bioavailability [1]: 85.1%; clearance [2]: 15.5 mL/min/kg; inhibition [3]: Active; Activity (T47D): Active; Activity (A2780 [4]): Active; half-life [5]: 1.98 h; half-life [6]: 3.22 h; inhibition [7]: Active; microsomal CLint [8]: 19.4 µL/min/mg; Activity (A2780 [9]): Active; inhibition [12]: Active; Activity (U-87 MG): Active
2 | Cc1cc(C)cc(C(=O)c2cn(-c3ccc(Cl)cc3O)nn2)c1 | > 100 µmol | 64.4 | 
3 | Cc1cccc(O)c1-n1cc(C(=O)c2ccccc2)nn1 | 8.1 µmol | 8 | 
4 | O=C(NC(=S)Nc1cc([N+](=O)[O-])cc(Cl)c1O)c1ccccc1 |  |  | inhibition [3]: Active
5 | Cc1cc(C)cc(C(=O)c2cn(-c3cc(Cl)ccc3O)nn2)c1 | 57.8 µmol | 30.6 | 
6 | Cc1ccc(O)c(-n2cc(C(=O)c3ccc(C(C)C)cc3)nn2)c1 | > 100 µmol | > 100 | 
7 | O=C(c1ccccc1)c1cn(-c2ccc(Cl)cc2O)nn1 | 48.9 µmol | 42.3 | 
8 | CC(C)c1ccc(C(=O)c2cn(-c3cc(Cl)ccc3O)nn2)cc1 | 64.1 µmol | 41.6 | 
9 | O=C(c1ccccc1)c1cn(-c2cc(Cl)ccc2O)nn1 | 104 µM | 51.6 | 
10 | Cc1ccc(O)c(-n2cc(C(=O)c3ccccc3)nn2)c1 | > 100 µmol | > 100 | 
11 | Cc1ccc(O)c(-n2cc(C(=O)c3ccc4ccccc4c3)nn2)c1 | > 100 µmol | > 100 | 
12 | Cc1cccc(O)c1-n1cc(C(=O)c2ccc3ccccc3c2)nn1 | 85.2 µmol | 74.9 | 
13 | O=C(c1ccc2ccccc2c1)c1cn(-c2cc(Cl)ccc2O)nn1 | > 100 µmol | > 100 | 
14 | Cc1cc(C)cc(C(=O)c2cn(-c3cc(C)ccc3O)nn2)c1 | > 100 µmol | > 100 | 
15 | Cc1cccc(O)c1-n1cc(C(=O)c2ccc(C(C)C)cc2)nn1 | > 100 µmol | > 100 | 
16 | Cc1cc(C)cc(C(=O)c2cn(-c3ccc([N+](=O)[O-])cc3O)nn2)c1 | 89.1 µmol | 70.5 | 
17 | O=C(NCc1cn(-c2cc(Cl)ccc2O)nn1)c1cc(C(F)(F)F)cc(C(F)(F)F)c1 | 16.2 µmol | 14 | 
18 | Cc1cc(C)cc(C(=O)NC(=S)Nc2cc([N+](=O)[O-])ccc2O)c1 |  |  | half-life [5]: 0.03 h; microsomal CLint [8]: 1260 µL/min/mg
19 | Cc1cc(C)cc(C(=O)c2cn(-c3c(C)cccc3O)nn2)c1 | 104 µM | 98.4 | 
20 | COc1ccc(Cl)cc1-n1cc(C(=O)c2ccccc2)nn1 | > 100 µmol | > 100 | 

From ChEMBL document CHEMBL3596181, “Optimization of the anti-cancer activity of phosphatidylinositol-3 kinase pathway inhibitor PITENIN-1: switching a thiourea with 1,2,3-triazole” (Medchemcomm, 2014)
